Reference: ChEMBL document CHEMBL1949546, “Pyrazoloquinolines as PDE10A inhibitors: discovery of a tool compound” (Bioorg Med Chem Lett, 2012)
Each block holds one compound with its values, some of them ahead of it.

Legend:
[1] = Clearance in rat hepatocytes assessed per million cells; format: ADME, cell-based, Hepatocyte; conditions: read-out: CLH
[2] = Clearance in human hepatocytes assessed per million cells; format: ADME, cell-based, Hepatocyte; conditions: read-out: CLH
[3] = AUC (0 to 6 hrs) in rat at 10 mg/kg, po; format: ADME, organism-based; parameters: time < 6 hr, dose 10 mg/kg, route oral; conditions: plasma
[4] = Clearance in monkey hepatocytes assessed per million cells; format: ADME, cell-based, Macaca mulatta, Hepatocyte; conditions: rhesus monkey, read-out: CLH
[5] = Plasma concentration in rat after 6 hrs; format: ADME
Method in brief: (§1)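 Animals were sacrificed at 6 h for ex vivo measurement of plasma concentration (nM) and brain level (ng/g), from which the brain to plasma ratio was derived.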

[6] = Ratio of drug level in brain to plasma of rat after 6 hrs; format: ADME; conditions: read-out: BPR; method in brief: as §1
[7] = Drug uptake in rat brain after 6 hrs; format: ADME, tissue-based; conditions: read-out: Drug uptake; method in brief: as §1
[8] = Clearance in dog hepatocytes assessed per million cells; format: ADME, cell-based, Canis lupus familiaris, Hepatocyte; conditions: read-out: CLH
[9] = AUC (0 to 6 hrs) in monkey at 3 mg/kg, po; format: ADME, organism-based, Macaca mulatta; parameters: time < 6 hr, dose 3 mg/kg, route oral; conditions: rhesus monkey, plasma
[10] = Half life in monkey at 3 mg/kg, po; format: ADME, organism-based, Macaca mulatta; parameters: dose 3 mg/kg, route oral; conditions: rhesus monkey, in vivo

SMILES: COc1cc(C)c2nc3[nH]nc(C)c3c(C(=O)c3ccncc3)c2c1
hepatocyte CLint [4]: 66 µL/min/1e6 cells

SMILES: COc1cc(C)c2nc3[nH]nc(C)c3c(C(O)c3ccc(F)cc3)c2c1 (racemic)
hepatocyte CLint [4]: 63 µL/min/1e6 cells

SMILES: COc1cc(C)c2nc3[nH]nc(C)c3c(C(C#N)c3ccccc3)c2c1 (racemic)
hepatocyte CLint [4]: 64 µL/min/1e6 cells

SMILES: COc1cc(C)c2nc3[nH]nc(C)c3c(C(C)(O)c3ccncc3)c2c1 (racemic)
hepatocyte CLint [4]: 66 µL/min/1e6 cells

SMILES: Cc1cc(Cl)cc2c(C(O)c3ccncc3)c3c(C)n[nH]c3nc12 (racemic)
hepatocyte CLint [4]: 25 µL/min/1e6 cells

SMILES: Cc1cc(Cl)cc2c(C(O)c3ccnc(F)c3)c3c(C)n[nH]c3nc12 (racemic)
hepatocyte CLint [4]: 37 µL/min/1e6 cells

SMILES: Cc1ncc(C(O)c2c3cc(Cl)cc(C)c3nc3[nH]nc(C)c23)cn1 (racemic)
hepatocyte CLint [4]: 8 µL/min/1e6 cells | hepatocyte CLint [1]: 11 µL/min/1e6 cells | concentration at 6 h [5]: 220 nM | hepatocyte CLint [8]: 7 µL/min/1e6 cells | Kp at 6 h [6]: < 0.18 | AUC(0-t) at 6 h [9]: 11.5 µM·h | half-life [10]: 7.1 h | hepatocyte CLint [2]: 2 µL/min/1e6 cells | AUC(0-t) at 6 h [3]: 4.29 µM·h | concentration at 6 h [7]: < 14 ng/g

SMILES: COc1cc(C)c2nc3[nH]nc(C)c3c(C(F)c3ccncc3)c2c1 (single isomer, unassigned; (-))
hepatocyte CLint [4]: 62 µL/min/1e6 cells

The next lines start with the values.

hepatocyte CLint [1]: < 1 µL/min/1e6 cells | hepatocyte CLint [2]: 8 µL/min/1e6 cells | AUC(0-t) at 6 h [3]: 3.76 µM·h
SMILES: COc1cc(C)c2nc3[nH]nc(C)c3c(CN3CCCOCC3)c2c1

hepatocyte CLint [4]: 67 µL/min/1e6 cells
SMILES: COc1cc(C)c2nc3[nH]nc(C)c3c(C(O)c3cccnc3)c2c1 (racemic)

hepatocyte CLint [4]: 66 µL/min/1e6 cells
SMILES: COc1cc(C)c2nc3[nH]nc(C)c3c(C(O)c3ccnc(F)c3)c2c1 (racemic)

hepatocyte CLint [4]: 63 µL/min/1e6 cells
SMILES: COc1cc(C)c2nc3[nH]nc(C)c3c(C(O)c3ncco3)c2c1 (racemic)

hepatocyte CLint [4]: 22 µL/min/1e6 cells
SMILES: COc1cc(C)c2nc3[nH]nc(C)c3c(C(O)c3cncn3C)c2c1 (racemic)

hepatocyte CLint [4]: 60 µL/min/1e6 cells
SMILES: COc1ccc(C(O)c2c3cc(OC)cc(C)c3nc3[nH]nc(C)c23)cc1 (racemic)

hepatocyte CLint [4]: 46 µL/min/1e6 cells | hepatocyte CLint [1]: 26 µL/min/1e6 cells | concentration at 6 h [5]: 810 nM | Kp at 6 h [6]: 1.5 | hepatocyte CLint [2]: 5 µL/min/1e6 cells | AUC(0-t) at 6 h [3]: 11 µM·h | concentration at 6 h [7]: 115 ng/g
SMILES: Cc1cc(Cl)cc2c(C(O)c3cccnc3)c3c(C)n[nH]c3nc12 (racemic)

hepatocyte CLint [4]: 66 µL/min/1e6 cells
SMILES: COc1cc(C)c2nc3[nH]nc(C)c3c(C(O)c3ccncc3)c2c1 (single isomer, unassigned; (+))
